Experimental data published in ChEMBL document CHEMBL1141413, “Cinnamacrins A-C, cinnafragrin D, and cytostatic metabolites with alpha-glucosidase inhibitory activity from Cinnamosma macrocarpa” (J Nat Prod, 2007).
Converted amounts (≈) assume the structure as drawn. The source made the active and inactive calls. The rule behind the calls is not given here.

Tests used:
[1] = molecular target: Maltase-glucoamylase (Homo sapiens) (UniProt O43451); assay: Inhibition of alpha-glucosidase in 1.20 mg/200 uL
[2] = Cytotoxicity against E6SM cells; format: cell-based; details: human, read-out: MIC
How it was run: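 Microscopic scoring of E6SM cell cultures; minimal cytotoxic concentration is the concentration causing a detectable alteration of normal cell morphology.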

[3] = system: Vaccinia virus; assay: Antiviral activity against vaccinia virus; format: functional; details: Orthopoxvirus vaccinia
How it was run: (§1)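 Antiviral test in E6SM cell cultures; the minimum inhibitory concentration is the level that reduces virus-induced cytopathogenicity by 50%.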

[4] = system: Vesicular stomatitis virus; assay: Antiviral activity against VSV; format: functional
How it was run: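 Tested in both E6SM and HeLa cell cultures; the minimum inhibitory concentration is the level that reduces virus-induced cytopathogenicity by 50%.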

[5] = system: Human alphaherpesvirus 1; assay: Antiviral activity against HSV1 KOS; format: functional; details: Human alphaherpesvirus 1, KOS; how it was run: as §1
[6] = system: Human alphaherpesvirus 2; assay: Antiviral activity against HSV2 G; format: functional; details: Human alphaherpesvirus 2, G
How it was run: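 Virus-induced cytopathogenicity in E6SM cell cultures; value is the concentration needed to reduce cytopathogenicity by 50%.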

[7] = system: Human alphaherpesvirus 1; assay: Antiviral activity against HSV1 TK KOS ACVr; format: functional; details: Human alphaherpesvirus 1, TK KOS ACVr; how it was run: as §1
[8] = Cytostatic activity against mouse L1210/0 cells; format: functional, cell-based
How it was run: (§2)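 Tumour cell proliferation assay; IC50 is the compound concentration that inhibits cell proliferation by 50%.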

[9] = system: MOLT-4; assay: Cytostatic activity against human Molt4/C8 cells; format: functional, cell-based; how it was run: as §2
[10] = system: CCRF-CEM; assay: Cytostatic activity against human CEM/0 cells; format: functional, cell-based; how it was run: as §2
[11] = system: Respiratory syncytial virus; assay: Antiviral activity against RSV; format: functional; details: human respiratory syncytial virus
How it was run: (§3)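 Antiviral test in HeLa cell cultures; the minimum inhibitory concentration is the level that reduces virus-induced cytopathogenicity by 50%.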

[12] = Cytotoxicity against HeLa cells; format: cell-based; details: human, read-out: MIC
How it was run: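 HeLa cell cultures examined by microscopy; the minimal cytotoxic concentration is the level that causes a microscopically detectable alteration of normal cell morphology.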

[13] = system: Coxsackievirus B4; assay: Antiviral activity against CV B4; format: functional; details: Enterovirus B; how it was run: as §3

Maltase-glucoamylase (Homo sapiens), sequence (O43451 whole entry, looked up): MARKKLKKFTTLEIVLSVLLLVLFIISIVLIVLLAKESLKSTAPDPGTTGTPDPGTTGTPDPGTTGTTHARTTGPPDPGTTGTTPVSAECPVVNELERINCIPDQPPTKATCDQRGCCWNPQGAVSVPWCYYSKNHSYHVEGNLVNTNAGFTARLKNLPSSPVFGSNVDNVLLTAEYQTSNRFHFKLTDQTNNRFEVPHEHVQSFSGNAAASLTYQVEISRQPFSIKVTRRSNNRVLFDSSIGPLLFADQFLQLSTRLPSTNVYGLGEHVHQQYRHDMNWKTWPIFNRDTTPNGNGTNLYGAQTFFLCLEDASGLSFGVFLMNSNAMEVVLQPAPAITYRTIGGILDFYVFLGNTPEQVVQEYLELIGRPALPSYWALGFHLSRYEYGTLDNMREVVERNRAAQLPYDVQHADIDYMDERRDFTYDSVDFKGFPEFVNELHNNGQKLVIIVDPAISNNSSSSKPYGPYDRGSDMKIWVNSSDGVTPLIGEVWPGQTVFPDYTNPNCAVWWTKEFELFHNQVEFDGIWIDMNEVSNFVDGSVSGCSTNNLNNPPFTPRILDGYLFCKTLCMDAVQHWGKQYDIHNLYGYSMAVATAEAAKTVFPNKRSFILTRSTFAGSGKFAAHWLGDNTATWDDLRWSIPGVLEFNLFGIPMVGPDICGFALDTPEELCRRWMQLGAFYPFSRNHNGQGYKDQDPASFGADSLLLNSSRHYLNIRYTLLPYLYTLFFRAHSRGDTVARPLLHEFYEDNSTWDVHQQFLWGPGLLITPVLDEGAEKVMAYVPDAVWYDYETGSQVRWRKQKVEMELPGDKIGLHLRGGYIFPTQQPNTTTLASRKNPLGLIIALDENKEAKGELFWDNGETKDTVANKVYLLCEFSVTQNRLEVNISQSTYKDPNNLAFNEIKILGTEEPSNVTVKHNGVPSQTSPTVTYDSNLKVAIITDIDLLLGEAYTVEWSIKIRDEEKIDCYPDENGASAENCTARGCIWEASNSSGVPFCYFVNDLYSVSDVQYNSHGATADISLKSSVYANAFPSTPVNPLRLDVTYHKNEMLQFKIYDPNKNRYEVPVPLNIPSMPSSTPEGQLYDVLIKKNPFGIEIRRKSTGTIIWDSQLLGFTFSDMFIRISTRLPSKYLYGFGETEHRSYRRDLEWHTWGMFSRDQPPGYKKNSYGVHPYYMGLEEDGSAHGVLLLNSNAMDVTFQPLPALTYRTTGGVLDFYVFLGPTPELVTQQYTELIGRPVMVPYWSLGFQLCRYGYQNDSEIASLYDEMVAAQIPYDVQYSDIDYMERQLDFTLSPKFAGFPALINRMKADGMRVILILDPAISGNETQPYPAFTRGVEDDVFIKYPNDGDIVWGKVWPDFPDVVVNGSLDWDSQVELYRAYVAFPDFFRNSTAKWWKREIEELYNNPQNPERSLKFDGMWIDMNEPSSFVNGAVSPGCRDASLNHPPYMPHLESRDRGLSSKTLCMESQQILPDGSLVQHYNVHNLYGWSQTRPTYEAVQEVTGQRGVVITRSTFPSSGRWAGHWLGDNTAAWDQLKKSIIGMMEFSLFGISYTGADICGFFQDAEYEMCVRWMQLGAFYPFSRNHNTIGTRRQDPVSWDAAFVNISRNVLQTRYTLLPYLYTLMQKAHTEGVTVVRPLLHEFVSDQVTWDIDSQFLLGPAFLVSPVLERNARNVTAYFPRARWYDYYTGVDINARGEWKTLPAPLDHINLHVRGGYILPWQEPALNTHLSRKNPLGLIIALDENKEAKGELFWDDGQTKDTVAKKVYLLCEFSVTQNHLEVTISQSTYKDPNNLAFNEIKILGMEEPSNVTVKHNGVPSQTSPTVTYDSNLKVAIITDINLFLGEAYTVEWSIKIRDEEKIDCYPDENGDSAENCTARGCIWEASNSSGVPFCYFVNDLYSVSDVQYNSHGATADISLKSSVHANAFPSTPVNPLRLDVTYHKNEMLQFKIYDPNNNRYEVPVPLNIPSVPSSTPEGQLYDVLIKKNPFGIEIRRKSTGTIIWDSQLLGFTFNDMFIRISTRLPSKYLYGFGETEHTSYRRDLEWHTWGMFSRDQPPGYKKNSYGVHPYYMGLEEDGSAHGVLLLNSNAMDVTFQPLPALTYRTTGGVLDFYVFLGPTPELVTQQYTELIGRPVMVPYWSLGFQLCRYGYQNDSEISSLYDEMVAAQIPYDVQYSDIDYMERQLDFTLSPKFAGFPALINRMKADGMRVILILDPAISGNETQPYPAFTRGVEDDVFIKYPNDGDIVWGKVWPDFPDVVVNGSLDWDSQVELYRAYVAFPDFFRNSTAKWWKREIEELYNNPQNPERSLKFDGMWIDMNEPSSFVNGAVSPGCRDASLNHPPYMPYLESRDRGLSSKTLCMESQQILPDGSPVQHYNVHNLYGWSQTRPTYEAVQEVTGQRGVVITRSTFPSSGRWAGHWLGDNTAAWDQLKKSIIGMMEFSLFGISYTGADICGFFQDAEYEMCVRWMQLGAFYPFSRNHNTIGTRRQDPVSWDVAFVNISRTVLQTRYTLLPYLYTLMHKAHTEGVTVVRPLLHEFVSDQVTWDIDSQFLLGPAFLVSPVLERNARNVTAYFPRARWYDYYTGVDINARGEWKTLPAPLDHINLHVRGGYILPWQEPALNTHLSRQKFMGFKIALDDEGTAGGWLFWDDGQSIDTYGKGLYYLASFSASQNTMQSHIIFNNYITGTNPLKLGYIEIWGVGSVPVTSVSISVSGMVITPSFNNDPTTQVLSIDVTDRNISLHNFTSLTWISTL

**Q.** With `CC(=O)OC1=CC2=C(COC2=O)[C@@]2(C)CCCC(C)(C)[C@H]12` as the compound, how does the Activity [1] read?
**A.** inactive

**Q.** For `CC(=O)O[C@@H]1C=C([C@@H]2O[C@@H]3O[C@H](O)C4=C[C@@H](OC(C)=O)[C@H]5C(C)(C)CCC[C@]5(C)[C@]43O2)[C@](O)(C=O)[C@@]2(C)CCCC(C)(C)[C@H]12`, which Activity [1] is on record?
**A.** inactive

**Q.** With `CC(=O)O[C@@H]1C=C2C3OC4OC5OC(O[C@@]24[C@@]2(C)CCCC(C)(C)[C@H]12)C1=C[C@@H](OC(C)=O)[C@H]2C(C)(C)CCC[C@]2(C)[C@]15O3` as the compound, how does the Activity [1] read?
**A.** inactive

**Q.** With `CC(=O)O[C@@H]1[C@@H](O[C@H]2O[C@@H]3O[C@H](C4=C[C@@H](OC(C)=O)[C@H]5C(C)(C)CCC[C@]5(C)[C@@]4(O)C=O)O[C@@]34C2=C[C@@H](OC(C)=O)[C@H]2C(C)(C)CCC[C@@]24C)C2=C(C(=O)OC2)[C@@]2(C)CCCC(C)(C)[C@H]12` as the compound, how does the Activity [1] read?
**A.** inactive

**Q.** For `CC(=O)O[C@@H]1[C@H]([C@@H]2C3=C(C(=O)OC3)[C@@]3(C)CCCC(C)(C)[C@@H]3[C@@H]2OC(C)=O)C2=C(C(=O)OC2)[C@@]2(C)CCCC(C)(C)[C@H]12`, which Activity [1] is on record?
**A.** inactive

**Q.** Which Activity [1] does the source give for `CC(C)=CCC/C(C)=C/CC/C(C)=C/CC[C@]1(C)CCc2cc(O)cc(C)c2O1` here?
**A.** inactive

**Q.** For `CC1(C)CCC[C@]2(C)C3=C(C=C[C@@H]12)C(=O)OC3`, which Activity [1] is on record?
**A.** inactive

**Q.** For `CC1(C)CCC[C@]2(C)[C@H](C=O)C(C=O)=CC[C@@H]12`, which Activity [1] is on record?
**A.** inactive

**Q.** Which Activity [1] does the source give for `CC1(C)CCC[C@]2(C)[C@H]3COC(=O)C3=CC[C@@H]12` here?
**A.** inactive

**Q.** With `CC1=C(C(=O)O)C(=O)C2=C3[C@@](C)(CCC[C@]13C)CO2` as the compound, how does the Activity [1] read?
**A.** inactive

**Q.** For `COC1O[C@H]2O[C@H](C3=C[C@@H](OC(C)=O)[C@H]4C(C)(C)CCC[C@]4(C)[C@@]3(O)C=O)O[C@@]23C1=C[C@@H](OC(C)=O)[C@H]1C(C)(C)CCC[C@@]13C` (stereo partly drawn), which inhibition [1] is on record?
**A.** 26.5%

**Q.** For `OC[C@H]1NC[C@H](O)[C@@H](O)[C@@H]1O`, which inhibition [1] is on record?
**A.** 100%

**Q.** What does the source list for `Nc1nc2c(ncn2COCCO)c(=O)[nH]1` [ACYCLOVIR]?
**A.** MCC [2]: > 500000 nM; MIC [3]: > 500 µM; MIC [4]: > 500 µM; MIC [5]: 0.48 µM (≈ 0.108 µg/mL); MIC [6]: 0.48 µM (≈ 0.108 µg/mL); MIC [7]: 60 µM (≈ 13.5 µg/mL)

**Q.** With `CC(=O)O[C@@H]1C=C(C2O[C@@H]3OC(O)C4=C[C@@H](OC(C)=O)[C@H]5C(C)(C)CCC[C@]5(C)[C@]43O2)[C@](O)(C=O)[C@@]2(C)CCCC(C)(C)[C@H]12` (stereo partly drawn) [CAPSICODENDRIN] as the compound, how does the inhibition [1] read?
**A.** 89.4%

**Q.** And the IC50 [8]?
**A.** 1210 nM

**Q.** And the IC50 [9]?
**A.** 940 nM

**Q.** What about the IC50 [10] of the same compound?
**A.** 860 nM

**Q.** What about the MCC [2] of the same compound?
**A.** ≥ 1030 nM

**Q.** What about the MIC [3] of the same compound?
**A.** > 1.03 µM

**Q.** And the MIC [4]?
**A.** > 1.03 µM

**Q.** And the MIC [11]?
**A.** > 1.03 µM

**Q.** What about the MCC [12] of the same compound?
**A.** 5.16 µM

**Q.** What about the MIC [5] of the same compound?
**A.** > 1.03 µM

**Q.** What about the MIC [6] of the same compound?
**A.** > 1.03 µM

**Q.** And the MIC [13]?
**A.** > 1.03 µM

**Q.** And the MIC [7]?
**A.** > 1.03 µM

**Q.** Which inhibition [1] does the source give for `CC(=O)O[C@@H]1C=C(C=O)[C@](O)(C=O)[C@@]2(C)CCCC(C)(C)[C@H]12` [CINNAMODIAL] here?
**A.** 78.2%

**Q.** What about the IC50 [8] of the same compound?
**A.** 580 nM

**Q.** What about the IC50 [9] of the same compound?
**A.** 1510 nM

**Q.** What about the IC50 [10] of the same compound?
**A.** 1610 nM

**Q.** And the MCC [2]?
**A.** ≥ 2060 nM

**Q.** What about the MIC [3] of the same compound?
**A.** > 2.06 µM

**Q.** And the MIC [4]?
**A.** > 2.06 µM

**Q.** And the MIC [11]?
**A.** > 2.06 µM

**Q.** And the MCC [12]?
**A.** 10.3 µM

**Q.** What about the MIC [5] of the same compound?
**A.** > 2.06 µM

**Q.** What about the MIC [6] of the same compound?
**A.** > 2.06 µM

**Q.** And the MIC [13]?
**A.** > 2.06 µM

**Q.** And the MIC [7]?
**A.** > 2.06 µM

**Q.** Which MIC [4] does the source give for `NC(=O)c1ncn([C@@H]2O[C@H](CO)[C@@H](O)[C@H]2O)n1` [RIBAVIRIN] here?
**A.** 300 µM (≈ 73.3 µg/mL)

**Q.** And the MIC [11]?
**A.** 60 µM (≈ 14.7 µg/mL)

**Q.** And the MCC [12]?
**A.** > 500 µM

**Q.** And the MIC [13]?
**A.** > 500 µM
